These results are taken from publication PMC6568317 (ACS chemical biology, 2017).

Experiment [1] addresses T1, Plasmodium falciparum orotate phosphoribosyltransferase (PfOPRT) (Plasmodium falciparum, UniProt Q8I3Y0).
T1 sequence (Q8I3Y0 1-281): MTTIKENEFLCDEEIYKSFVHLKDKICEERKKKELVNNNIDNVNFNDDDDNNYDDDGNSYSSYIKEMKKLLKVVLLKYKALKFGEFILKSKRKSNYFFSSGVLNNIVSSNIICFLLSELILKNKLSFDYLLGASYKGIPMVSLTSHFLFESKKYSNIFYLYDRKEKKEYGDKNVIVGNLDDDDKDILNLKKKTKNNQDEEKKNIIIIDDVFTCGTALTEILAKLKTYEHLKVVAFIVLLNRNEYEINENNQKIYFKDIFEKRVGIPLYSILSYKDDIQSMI
The experiment can be described thus: PfOPRT inhibition assay. It counts as biochemical.

Experiment [2] deals with T2, human orotate phosphoribosyltransferase (HsOPRT) (Homo sapiens, UniProt P11172).
T2 sequence (P11172 1-214 limits assumed): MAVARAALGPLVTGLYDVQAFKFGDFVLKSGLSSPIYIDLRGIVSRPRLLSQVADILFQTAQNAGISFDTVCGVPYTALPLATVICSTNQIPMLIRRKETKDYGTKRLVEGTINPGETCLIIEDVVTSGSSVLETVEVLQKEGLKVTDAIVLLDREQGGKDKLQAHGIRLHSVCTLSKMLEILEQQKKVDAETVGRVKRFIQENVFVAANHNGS
The experiment can be described thus: HsOPRT inhibition assay. The conditions noted are these: for inhibition of HsOPRT: at D-DIAB or L-DIAB concentrations of 200 μM. Format: biochemical. In a few lines:
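Human OPRT, 200 nM, at 25 °C in 50 mM Tris-HCl pH 8.0 with 5 mM MgCl₂. Substrates are 500 μM orotidine 5′-monophosphate and 1 mM pyrophosphate, with bis-phosphate iminoaltritol test compound present. Reaction followed by absorbance at 266 nm. Ki derived from initial rates measured in triplicate.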

Experiment [3] deals with T3, Saccharomyces cerevisiae adenine phosphoribosyltransferase (ScAPRT) (Saccharomyces cerevisiae, UniProt P49435).
T3 sequence (P49435 1-187): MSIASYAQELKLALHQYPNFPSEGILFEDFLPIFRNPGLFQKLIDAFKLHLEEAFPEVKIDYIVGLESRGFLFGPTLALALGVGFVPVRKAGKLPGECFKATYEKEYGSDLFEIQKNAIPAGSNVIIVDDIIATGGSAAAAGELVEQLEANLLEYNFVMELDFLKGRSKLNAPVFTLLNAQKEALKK
Nature of the experiment: ScAPRT inhibition assay. Format: biochemical.

The target in experiment [4] is T3, Saccharomyces cerevisiae adenine phosphoribosyltransferase (ScAPRT). Particulars: read-out: KM for PRPP (ScAPRT); previously reported substrate KM; cited from earlier work.

Structures are written as SMILES.

With `O=P(O)(O)OC[C@H]1N[C@H](COP(=O)(O)O)[C@@H](O)[C@@H]1O` [D-DIAB, D-2,5-dideoxy-2,5-imino-altritol 1,6-bisphosphate], the “selectivity for D-DIAB over L-DIAB in PfOPRT inhibition” value in experiment [1] (ratio of Ki values, Table 1) stood at 3 fold. Besides, the “inhibition of HsOPRT” value in experiment [2] is “no apparent inhibition”.

The term Ki denotes the equilibrium dissociation constant of an inhibitor or competing ligand from its target. A lower Ki goes with higher affinity. In the case of `O=P(O)(O)OC[C@H]1N[C@H](COP(=O)(O)O)[C@@H](O)[C@H]1O` (stereo in doubt) [L-DIAB, L-2,5-dideoxy-2,5-imino-altritol 1,6-bisphosphate], the results for the Ki in experiment [3], in experiment [1] and in experiment [2] were 14.9 ± 2.9 µM, 103 ± 17 µM and greater than 200 µM, respectively. For the same compound, in experiment [2], the “inhibition of HsOPRT” value is on record as “no apparent inhibition”.

The term Km denotes the substrate concentration at which the rate is half of its maximum. For `O=P(O)(O)OC[C@H]1O[C@H](OP(=O)(O)OP(=O)(O)O)[C@H](O)[C@@H]1O` [PRPP, 5-phospho-α-D-ribosyl 1-pyrophosphate], in experiment [4], the Km is 20 µM.
